Measured values from article PMC6954317 (Bioorganic chemistry, 2019).
Like-named read-outs stand apart in the source and are kept apart here.

Columns and labels:
SphK1 = SphK1 (Homo sapiens, UniProt Q9NYA1); experiment: SphK1 inhibition, fluorometric assay with NBD-sphingosine as substrate; type: biochemical
Procedure, shortened: (§1)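 Recombinant SphK1 or SphK2 at 100 nM in 30 mM Tris-HCl pH 7.4 with 150 mM NaCl, 10% glycerol, 0.05% Triton X-100 and 1% DMSO. Test compounds were dissolved in DMSO and screened at 650 μM; actives were then tested at several concentrations to derive IC50. NBD-sphingosine-1-phosphate formation was read by fluorescence (ex 550 nm, em 584 nm) at 37 °C.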

SphK2 [1] = target: T1, SphK2 (Homo sapiens, UniProt Q9NRA0); details: read-out: inhibitory effect reported for K145 on SphK2; cited from earlier work
T1 sequence (Q9NRA0 1-654): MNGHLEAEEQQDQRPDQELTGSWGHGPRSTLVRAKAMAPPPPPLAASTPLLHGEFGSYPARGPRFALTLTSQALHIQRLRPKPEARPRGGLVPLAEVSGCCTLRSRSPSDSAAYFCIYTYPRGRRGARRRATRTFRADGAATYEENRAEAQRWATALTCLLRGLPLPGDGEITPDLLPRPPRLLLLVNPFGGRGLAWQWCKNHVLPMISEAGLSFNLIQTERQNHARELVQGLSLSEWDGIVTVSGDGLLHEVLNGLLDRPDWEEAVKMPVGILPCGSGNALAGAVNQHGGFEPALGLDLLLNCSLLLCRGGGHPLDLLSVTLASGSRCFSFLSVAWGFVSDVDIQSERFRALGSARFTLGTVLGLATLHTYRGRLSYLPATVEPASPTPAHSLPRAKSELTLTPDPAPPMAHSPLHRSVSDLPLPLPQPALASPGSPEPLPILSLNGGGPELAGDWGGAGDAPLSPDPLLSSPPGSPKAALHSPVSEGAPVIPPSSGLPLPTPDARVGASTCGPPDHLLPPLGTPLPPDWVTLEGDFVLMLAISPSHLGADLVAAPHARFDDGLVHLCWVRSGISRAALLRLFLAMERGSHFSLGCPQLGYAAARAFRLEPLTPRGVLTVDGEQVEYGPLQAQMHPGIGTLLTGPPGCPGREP

SphK2 [2] = target: T1, SphK2; experiment: SphK2 inhibition, fluorometric assay with NBD-sphingosine as substrate; type: biochemical; details: read-out: IC50 for SphK2; 100 nM recombinant SphK2, NBD-sphingosine, 37 °C
Procedure, shortened: as §1

Sequence of SphK1 (Q9NYA1 whole entry): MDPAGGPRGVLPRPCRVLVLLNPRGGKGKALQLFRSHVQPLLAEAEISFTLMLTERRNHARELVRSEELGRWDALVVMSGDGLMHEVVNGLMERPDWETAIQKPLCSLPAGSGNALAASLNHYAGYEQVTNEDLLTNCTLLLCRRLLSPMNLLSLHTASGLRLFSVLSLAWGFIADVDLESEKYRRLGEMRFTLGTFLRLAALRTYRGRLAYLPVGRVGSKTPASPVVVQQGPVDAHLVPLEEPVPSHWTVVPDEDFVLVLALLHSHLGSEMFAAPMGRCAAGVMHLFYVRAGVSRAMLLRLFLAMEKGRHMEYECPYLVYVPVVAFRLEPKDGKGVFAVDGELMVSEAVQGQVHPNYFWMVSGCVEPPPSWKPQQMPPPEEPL

Row | Compound | IC50 (SphK1) [µM] | further results
1 | CCCCOc1ccc(CCC=C2SC(=O)N(CCN)C2=O)cc1 [K145, 3-(2-amino-ethyl)-5-[3-(4-butoxyl-phenyl)-propylidene]-thiazolidine-2,4-dione] | – | IC50 (SphK2 [1]): 4.3 µM
2 | COc1ccc2[nH]c(=O)c(/C=C/C(=O)c3ccc(Nc4nccc(-c5ccc(Cl)cc5)n4)cc3)cc2c1 [11a, (E)-3-(3-(4-((4-(4-chlorophenyl)pyrimidin-2-yl)amino)phenyl)-3-oxoprop-1-en-1-yl)-6-methoxyquinolin-2(1H)-one] | 28.2 | –
3 | COc1ccc2[nH]c(=O)c(/C=C/C(=O)c3ccc(Nc4nccc(-c5ccc6ccccc6c5)n4)cc3)cc2c1 [11b, (E)-6-methoxy-3-(3-(4-((4-(naphthalen-2-yl)pyrimidin-2-yl)amino)phenyl)-3-oxoprop-1-en-1-yl)quinolin-2(1H)-one] | – | selectivity SphK1 versus SphK2 (SphK1; in words): selective inhibitory effect on SphK1
4 | 3-((4-(4-chlorophenyl)pyrimidin-2-yl)-1-yl)oxymethyl) quinolin-2(1H)-ones [compound 9] | – | IC50 (SphK2 [2]): 18.2 µM
5 | Oc1ccc(Nc2nccc(-c3ccc(Cl)cc3)n2)cc1 [4a, 4-((4-(4-chlorophenyl)pyrimidin-2-yl)amino)phenol] | 43.9 | –
6 | COc1cc2cc(CNc3ccc(Nc4nccc(-c5ccc6ccccc6c5)n4)cc3)c(=O)[nH]c2cc1OC [16b, 6,7-dimethoxy-3-(((4-((4-(naphthalen-2-yl)pyrimidin-2-yl)amino)phenyl)amino)methyl)quinolin −2(1H)-one] | 18.7 | –

Second part, led by results:

Row | IC50 (SphK1) [µM] | Compound | further results
7 | 15.7 | O=c1[nH]c2cc(O)c(O)cc2cc1CNc1ccc(Nc2nccc(-c3ccc4ccccc4c3)n2)cc1 [19b, 6,7-dihydroxy-3-(((4-((4-(naphthalene-2-yl)pyrimidin-2-yl)amino)phenyl)amino)methyl)quinolin-2(1H)-one] | –
8 | 59.1 | COc1cc2cc(CNc3ccc(Nc4nccc(-c5ccc(Cl)cc5)n4)cc3)c(=O)[nH]c2cc1OC [16a, 3-(((4-((4-(4-chlorophenyl)pyrimidin-2-yl)amino)phenyl)amino)methyl)-6,7-dimethoxyquinolin-2(1H)-one] | –
